# Results from publication PMC8994735 (Targeted Oncology, 2021).
# Where two headings read alike, the source gives them in different places.
# Tested on: East Asian patients with advanced nonhematologic malignancies
# Assay type: in vivo, human
# Summary of the method: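 AEs were graded by NCI CTCAE v4.03 in all patients receiving ≥ 1 oral dose, given once daily or once weekly in 28-day cycles for up to 12 months. Follow-up lasted 30 days after the last dose. Entry required ECOG 0–1, fasting glucose ≤ 130 mg/dL and triglycerides ≤ 300 mg/dL. Summaries were descriptive.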
# [1] = QD dose escalation 2 mg (n = 3)
# [2] = QD dose escalation 3 mg (n = 6)
# [3] = QD dose escalation 4 mg (n = 7)
# [4] = QD dose escalation + expansion 3 mg (n = 12)
compound,measurement,setting,value
CC(C)n1nc(-c2ccc3oc(N)nc3c2)c2c(N)ncnc21 [sapanisertib],Tolerability,"East Asian patients, QD and QW",generally well-tolerated
same,AE decreased appetite,QD arm,50%
same,AE nausea,QD arm,50%
same,Treatment-related AE decreased appetite,QD arm,45%
same,Treatment-related AE nausea,QD arm,50%
same,Discontinued treatment due to AEs,"QD arm (myocardial infarction, diarrhea and gastrointestinal inflammation, rash maculo-papular)",three
same,AEs resulting in discontinuation,[1],1 (33) n (%)
same,AEs resulting in dose interruption,[1],1 (33) n (%)
same,AEs resulting in dose reduction,[1],0 n (%)
same,Any AE,[1],3 (100) n (%)
same,Any grade ≥ 3 AE,[1],1 (33) n (%)
same,On-study deaths,[1],0 n (%)
same,SAEs,[1],0 n (%)
same,Treatment-related AE,[1],3 (100) n (%)
same,Treatment-related SAEs,[1],0 n (%)
same,Treatment-related grade ≥ 3 AE,[1],1 (33) n (%)
same,AEs resulting in discontinuation,[2],0 n (%)
same,AEs resulting in dose interruption,[2],5 (83) n (%)
same,AEs resulting in dose reduction,[2],0 n (%)
same,Any AE,[2],6 (100) n (%)
same,Any grade ≥ 3 AE,[2],2 (33) n (%)
same,On-study deaths,[2],0 n (%)
same,SAEs,[2],2 (33) n (%)
same,Treatment-related AE,[2],6 (100) n (%)
same,Treatment-related SAEs,[2],0 n (%)
same,Treatment-related grade ≥ 3 AE,[2],0 n (%)
same,AEs resulting in discontinuation,[3],2 (29) n (%)
same,AEs resulting in dose interruption,[3],6 (86) n (%)
same,AEs resulting in dose reduction,[3],3 (43) n (%)
same,Any AE,[3],7 (100) n (%)
same,Any grade ≥ 3 AE,[3],6 (86) n (%)
same,On-study deaths,[3],0 n (%)
same,SAEs,[3],3 (43) n (%)
same,Treatment-related AE,[3],7 (100) n (%)
same,Treatment-related SAEs,[3],2 (29) n (%)
same,Treatment-related grade ≥ 3 AE,[3],6 (86) n (%)
same,AEs resulting in discontinuation,[4],0 n (%)
same,AEs resulting in dose interruption,[4],8 (67) n (%)
same,AEs resulting in dose reduction,[4],1 (8) n (%)
same,Any AE,[4],12 (100) n (%)
same,Any grade ≥ 3 AE,[4],7 (58) n (%)
same,On-study deaths,[4],0 n (%)
same,SAEs,[4],3 (25) n (%)
same,Treatment-related AE,[4],12 (100) n (%)
same,Treatment-related SAEs,[4],0 n (%)
same,Treatment-related grade ≥ 3 AE,[4],3 (25) n (%)
same,AEs resulting in discontinuation,QD dose expansion 3 mg (n = 6),0 n (%)
same,AEs resulting in dose interruption,QD dose expansion 3 mg (n = 6),3 (50) n (%)
same,AEs resulting in dose reduction,QD dose expansion 3 mg (n = 6),1 (17) n (%)
same,Any AE,QD dose expansion 3 mg (n = 6),6 (100) n (%)
same,Any grade ≥ 3 AE,QD dose expansion 3 mg (n = 6),5 (83) n (%)
same,On-study deaths,QD dose expansion 3 mg (n = 6),0 n (%)
same,SAEs,QD dose expansion 3 mg (n = 6),1 (17) n (%)
same,Treatment-related AE,QD dose expansion 3 mg (n = 6),6 (100) n (%)
same,Treatment-related SAEs,QD dose expansion 3 mg (n = 6),0 n (%)
same,Treatment-related grade ≥ 3 AE,QD dose expansion 3 mg (n = 6),3 (50) n (%)
same,AE by preferred term: Abdominal pain,QD dosing n = 22,3 (14) n (%)
same,AE by preferred term: Alanine aminotransferase increased,QD dosing n = 22,4 (18) n (%)
same,AE by preferred term: Anemia,QD dosing n = 22,5 (23) n (%)
same,AE by preferred term: Aspartate aminotransferase increased,QD dosing n = 22,6 (27) n (%)
same,AE by preferred term: Constipation,QD dosing n = 22,4 (18) n (%)
same,AE by preferred term: Decreased appetite,QD dosing n = 22,11 (50) n (%)
same,AE by preferred term: Diarrhea,QD dosing n = 22,2 (9) n (%)
same,AE by preferred term: Erythema,QD dosing n = 22,2 (9) n (%)
same,AE by preferred term: Erythema multiforme,QD dosing n = 22,2 (9) n (%)
same,AE by preferred term: Fatigue,QD dosing n = 22,7 (32) n (%)
same,AE by preferred term: Gamma-glutamyltransferase increased,QD dosing n = 22,2 (9) n (%)
same,AE by preferred term: Gastrointestinal inflammation,QD dosing n = 22,2 (9) n (%)
same,AE by preferred term: Headache,QD dosing n = 22,2 (9) n (%)
same,AE by preferred term: Hyperglycemia,QD dosing n = 22,9 (41) n (%)
same,AE by preferred term: Hypokalemia,QD dosing n = 22,3 (14) n (%)
same,AE by preferred term: Lymphocyte count decreased,QD dosing n = 22,4 (18) n (%)
same,AE by preferred term: Nausea,QD dosing n = 22,11 (50) n (%)
same,AE by preferred term: Neutrophil count decreased,QD dosing n = 22,2 (9) n (%)
same,AE by preferred term: Platelet count decreased,QD dosing n = 22,6 (27) n (%)
same,AE by preferred term: Pruritus,QD dosing n = 22,2 (9) n (%)
same,AE by preferred term: Pyrexia,QD dosing n = 22,4 (18) n (%)
same,AE by preferred term: Rash erythematous,QD dosing n = 22,2 (9) n (%)
same,AE by preferred term: Rash maculo-papular,QD dosing n = 22,5 (23) n (%)
same,AE by preferred term: Rash pustular,QD dosing n = 22,2 (9) n (%)
same,AE by preferred term: Stomatitis,QD dosing n = 22,14 (64) n (%)
same,AE by preferred term: Urticaria,QD dosing n = 22,3 (14) n (%)
same,AE by preferred term: Vomiting,QD dosing n = 22,5 (23) n (%)
same,AE by preferred term: Weight decreased,QD dosing n = 22,7 (32) n (%)
same,AE by preferred term: White blood cell count decreased,QD dosing n = 22,4 (18) n (%)
same,Grade ≥ 3 AE: Acute myocardial infarction,QD dosing n = 22,1 (5) n (%)
same,Grade ≥ 3 AE: Aspartate aminotransferase increased,QD dosing n = 22,1 (5) n (%)
same,Grade ≥ 3 AE: Blood creatine phosphokinase increased,QD dosing n = 22,1 (5) n (%)
same,Grade ≥ 3 AE: Decreased appetite,QD dosing n = 22,1 (5) n (%)
same,Grade ≥ 3 AE: Diarrhea,QD dosing n = 22,1 (5) n (%)
same,Grade ≥ 3 AE: Gamma-glutamyltransferase increased,QD dosing n = 22,1 (5) n (%)
same,Grade ≥ 3 AE: Gastrointestinal inflammation,QD dosing n = 22,1 (5) n (%)
same,Grade ≥ 3 AE: Genital herpes,QD dosing n = 22,1 (5) n (%)
same,Grade ≥ 3 AE: Gingivitis,QD dosing n = 22,1 (5) n (%)
same,Grade ≥ 3 AE: Jaundice cholestatic,QD dosing n = 22,1 (5) n (%)
same,Grade ≥ 3 AE: Lymphocyte count decreased,QD dosing n = 22,2 (9) n (%)
same,Grade ≥ 3 AE: Nausea,QD dosing n = 22,2 (9) n (%)
same,Grade ≥ 3 AE: Neutrophil count decreased,QD dosing n = 22,1 (5) n (%)
same,Grade ≥ 3 AE: Platelet count decreased,QD dosing n = 22,1 (5) n (%)
same,Grade ≥ 3 AE: Post herpetic neuralgia,QD dosing n = 22,1 (5) n (%)
same,Grade ≥ 3 AE: Pruritus,QD dosing n = 22,1 (5) n (%)
same,Grade ≥ 3 AE: Rash maculo-papular,QD dosing n = 22,2 (9) n (%)
same,Grade ≥ 3 AE: Rash pustular,QD dosing n = 22,1 (5) n (%)
same,Grade ≥ 3 AE: Renal impairment,QD dosing n = 22,1 (5) n (%)
same,Grade ≥ 3 AE: Sepsis,QD dosing n = 22,1 (5) n (%)
same,Grade ≥ 3 AE: Stomatitis,QD dosing n = 22,2 (9) n (%)
same,Grade ≥ 3 AE: Urticaria,QD dosing n = 22,1 (5) n (%)
same,Grade ≥ 3 AE: White blood cell count decreased,QD dosing n = 22,1 (5) n (%)
same,Patients with ≥ 1 grade 3 or higher AE,QD dosing n = 22,14 (64) n (%)
same,AEs resulting in discontinuation,QD total (n = 22),3 (14) n (%)
same,AEs resulting in dose interruption,QD total (n = 22),15 (68) n (%)
same,AEs resulting in dose reduction,QD total (n = 22),4 (18) n (%)
same,Any AE,QD total (n = 22),22 (100) n (%)
same,Any grade ≥ 3 AE,QD total (n = 22),14 (64) n (%)
same,On-study deaths,QD total (n = 22),0 n (%)
same,SAEs,QD total (n = 22),6 (27) n (%)
same,Treatment-related AE,QD total (n = 22),22 (100) n (%)
same,Treatment-related SAEs,QD total (n = 22),2 (9) n (%)
same,Treatment-related grade ≥ 3 AE,QD total (n = 22),10 (45) n (%)
same,AE alanine aminotransferase increased,QW arm,50%
same,AE aspartate aminotransferase increased,QW arm,50%
same,AE blood alkaline phosphatase increased,QW arm,67%
same,AE decreased appetite,QW arm,50%
same,AE hyperglycemia,QW arm,67%
same,AE nausea,QW arm,100%
same,AE stomatitis,QW arm,33%
same,AE weight decreased,QW arm,50%
